Experimental data from ChEMBL document CHEMBL2093137, “WHO-TDR NTD Screening”.
Values after ≈ are worked out from the molar mass of the structure shown.

Key:
Trypanosoma cruzi = experiment: WHO-TDR: Chagas disease; assay type: functional, organism-based, Homo sapiens; conditions: MRC5
Method in brief: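 Whole-organism screen of a 10,000-compound diverse library from Life Chemicals, filtered for drug-likeness and reactive groups, against intracellular amastigotes of Trypanosoma cruzi Tulahuen CL2 beta-galactosidase strain grown in MRC-5SV2 human lung fibroblast host cells. The assay followed previously published standard procedures, with a reference drug as positive control. Antiparasitic potency is reported as IC50.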

Plasmodium falciparum K1 = experiment: WHO-TDR: Malaria; assay type: functional, organism-based, Homo sapiens; conditions: Erythrocyte
Method in brief: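 Values are IC50 figures for antiplasmodial potency. They come from a whole-organism screen of 10,000 diverse Life Chemicals compounds against Plasmodium falciparum K1 growing inside human red blood cells, run by previously published standard procedures.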

Brugia malayi [1] = experiment: (§1) WHO-TDR: Lymphatic Filariasis; assay type: functional; set-up: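 tested at 10 µM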
Method in brief: (§2)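 Whole-organism screen of a 10,000-compound diverse library from Life Chemicals, filtered for drug-likeness and reactive groups, against Brugia malayi microfilariae. The assay followed previously published standard procedures, with reference drugs as positive controls. Activity is reported as percent inhibition and as IC50.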

Brugia malayi [2] = experiment: as §1; assay type: functional, organism-based; method in brief: as §2
Onchocerca lienalis = experiment: (§3) WHO-TDR: Onchocerciasis; assay type: functional; set-up: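 at 12.5 µM on microfilariae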
Method in brief: (§4)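 Whole-organism screen of a 10,000-compound diverse library from Life Chemicals, filtered for drug-likeness and reactive groups, against microfilariae of Onchocerca ochengi or Onchocerca lienalis, used as animal-pathogen stand-ins for the human parasite. The assay followed previously published standard procedures, with reference drugs as positive controls. Activity is reported as percent inhibition and as IC50.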

[3] = system: Trypanosoma brucei brucei; experiment: WHO-TDR: Human African Trypanosomiasis (HAT); assay type: functional, organism-based; conditions: Squib-427
Method in brief: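 Values are IC50 figures for antiparasitic potency. They come from a whole-organism screen of 10,000 diverse Life Chemicals compounds against bloodstream-form Trypanosoma brucei (Squib 427 strain).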

[4] = WHO-TDR: Cytotoxicity; assay type: toxicity, cell-based; conditions: human, MRC5 cells
Brugia malayi [5] = experiment: as §1; assay type: functional; set-up: concentration or dose not given beside the values; method in brief: as §2; remark: listed apart in the source
Schistosoma mansoni [6] = experiment: (§5) WHO-TDR: Schistosomiasis; assay type: functional; set-up: concentration or dose not given beside the values
Method in brief: (§6)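 Whole-organism screen of a 10,000-compound diverse library from Life Chemicals, filtered for drug-likeness and reactive groups, against larval and/or adult worms of Schistosoma mansoni Puerto Rican strain. The assay followed previously published standard procedures, with a reference drug as positive control. Activity is reported as percent inhibition and as IC50.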

Leishmania infantum = experiment: WHO-TDR: Leishmaniasis; assay type: functional, organism-based, Mus musculus; conditions: Macrophage
Method in brief: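 Values are IC50 figures for antiparasitic potency. They come from a whole-organism screen of a 10,000-compound diverse Life Chemicals library against Leishmania infantum MHOM/MA(BE)/67 amastigotes inside murine peritoneal macrophage host cells.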

Schistosoma mansoni [7] = experiment: as §5; assay type: functional, organism-based; method in brief: as §6
Onchocerca ochengi = experiment: as §3; assay type: functional; set-up: concentration or dose not given beside the values; method in brief: as §4;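 note: at 12.5 µM on microfilariae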

Row | IC50 (Plasmodium falciparum K1) | IC50 (Brugia malayi [2]) | IC50 [3] | IC50 (Leishmania infantum) | IC50 (Schistosoma mansoni [7]) | SMILES | IC50 (Trypanosoma cruzi) | % Inhibition (Brugia malayi [1]) | % Inhibition (Onchocerca lienalis) | IC50 [4] | % Inhibition (Brugia malayi [5]) | % Inhibition (Schistosoma mansoni [6]) | % Inhibition (Onchocerca ochengi)
1 | > 13.3 µg/mL | 3.58 µM | > 13.3 µg/mL | > 13.3 µg/mL | – | O=C(CSc1nnc(NC(=O)C2CCCCC2)s1)Nc1ccccc1C(F)(F)F | > 13.3 µg/mL | 0% | 0% | > 13.3 µg/mL | 100% | 0% | –
2 | > 11.9 µg/mL | 5.95 µM | 4.14 µg/mL (≈ 10.4 µM) | 2.34 µg/mL (≈ 5.9 µM) | – | Cc1nn(-c2ccccc2)c2[nH]cc(C(=O)Nc3ccc(F)c(Cl)c3)c(=O)c12 | 1.96 µg/mL (≈ 4.93 µM) | 33.33% | -1% | 1 µg/mL (≈ 2.53 µM) | 100% | 62.5% | –
3 | 5.19 µg/mL (≈ 12.9 µM) | 4.61 µM | 4.03 µg/mL (≈ 10 µM) | > 12.1 µg/mL | – | COc1ccccc1C(=O)NCCSc1c(-c2ccccc2)[nH]c2ccccc12 | 2.91 µg/mL (≈ 7.24 µM) | 25% | 0% | > 12.1 µg/mL | 100% | 0% | –
4 | 1.52 µg/mL (≈ 4.49 µM) | 2.02 µM | 2.36 µg/mL (≈ 6.99 µM) | 3.21 µg/mL (≈ 9.49 µM) | – | O=C(Nc1nc(-c2ccccn2)cs1)c1ccc2ncsc2c1 | 0.345 µg/mL (≈ 1.02 µM) | 40% | 66.7% | 3.63 µg/mL (≈ 10.7 µM) | 100% | 0% | –
5 | > 11.1 µg/mL | 6.05 µM | 3.67 µg/mL (≈ 9.95 µM) | > 11.1 µg/mL | – | CCOC(=O)c1ccc(NC(=O)CSc2c(C)[nH]c3ccccc23)cc1 | 3.49 µg/mL (≈ 9.49 µM) | 0% | 46.7% | > 11.1 µg/mL | 100% | 0% | –
6 | > 12.8 µg/mL | 4.49 µM | > 13.6 µg/mL | > 12.8 µg/mL | – | Cc1[nH]c2ccccc2c1SCCNC(=O)c1c(-c2ccccc2Cl)noc1C | > 12.8 µg/mL | 25% | 20% | > 12.8 µg/mL | 100% | 0% | –
7 | > 16.3 µg/mL | 4.37 µM | > 17.4 µg/mL | 5.29 µg/mL (≈ 9.71 µM) | – | CCOC(=O)c1c(NC(=O)CSc2nc3c([nH]c4ccccc43)c(=O)n2-c2ccccc2)sc2c1CCC2 | > 16.3 µg/mL | 25% | 0% | > 16.3 µg/mL | 100% | 0% | –
8 | > 14.9 µg/mL | 3.97 µM | 2.24 µg/mL (≈ 4.49 µM) | > 14.9 µg/mL | – | CN(Cc1ccco1)S(=O)(=O)c1ccc(C(=O)Nc2nc3c(s2)CSc2ccccc2-3)cc1 | 3.86 µg/mL (≈ 7.76 µM) | 40% | 0% | > 14.9 µg/mL | 100% | 91.7% | –

Continued, molecule first:

Row | SMILES | IC50 (Plasmodium falciparum K1) | IC50 (Brugia malayi [2]) | IC50 [3] | IC50 (Leishmania infantum) | IC50 (Schistosoma mansoni [7]) | IC50 (Trypanosoma cruzi) | % Inhibition (Brugia malayi [1]) | % Inhibition (Onchocerca lienalis) | IC50 [4] | % Inhibition (Brugia malayi [5]) | % Inhibition (Schistosoma mansoni [6]) | % Inhibition (Onchocerca ochengi)
9 | O=S(=O)(c1ccccc1Cl)N1CCN(c2ccc(-c3ccco3)nn2)CC1 | > 12.1 µg/mL | – | > 12.1 µg/mL | > 12.1 µg/mL | 2.79 µg/mL (≈ 6.89 µM) | > 12.1 µg/mL | – | – | > 12.1 µg/mL | 0% | 100% | 0%
10 | O=C(CCC1CCCCC1)N1CCN(c2ccc(-c3cccnc3)nn2)CC1 | 6.4 µg/mL (≈ 16.9 µM) | – | > 11.4 µg/mL | > 11.4 µg/mL | 3.15 µg/mL (≈ 8.3 µM) | 4.89 µg/mL (≈ 12.9 µM) | – | – | > 11.4 µg/mL | 33.33% | 100% | 50%
11 | O=C(c1ccccc1F)N1CCN(c2ccc(-c3ccccn3)nn2)CC1 | 0.396 µg/mL (≈ 1.09 µM) | – | 1.59 µg/mL (≈ 4.37 µM) | > 10.9 µg/mL | 2.36 µg/mL (≈ 6.49 µM) | 0.375 µg/mL (≈ 1.03 µM) | – | – | 2.77 µg/mL (≈ 7.63 µM) | 33.33% | 100% | 100%
12 | O=C(Cc1csc(NC(=O)C2CCC(=O)N2)n1)NCc1ccccn1 (stereo unspecified) | > 10.8 µg/mL | – | > 10.8 µg/mL | > 10.8 µg/mL | 2.48 µg/mL (≈ 6.9 µM) | > 10.8 µg/mL | – | – | > 10.8 µg/mL | 20% | 100% | 0%
13 | O=C(COc1ccc(Cl)cc1Cl)Nc1nnc(C23CC4CC(CC(C4)C2)C3)s1 | > 13.2 µg/mL | 1.49 µM | > 13.2 µg/mL | 4.26 µg/mL (≈ 9.71 µM) | – | > 13.2 µg/mL | 0% | 0% | > 13.2 µg/mL | 100% | 0% | –
14 | O=C(Nc1nc2c(s1)CSc1ccccc1-2)C1CCCN1S(=O)(=O)c1cccs1 (stereo unspecified) | 3.71 µg/mL (≈ 8 µM) | 5.19 µM | 0.45 µg/mL (≈ 0.971 µM) | 4.5 µg/mL (≈ 9.71 µM) | – | 0.5 µg/mL (≈ 1.08 µM) | 0% | 93% | 1.88 µg/mL (≈ 4.06 µM) | 100% | 100% | –
15 | O=C(Nc1nccs1)c1ccc2c(c1)CCCC2 | > 7.75 µg/mL | 5.19 µM | > 7.75 µg/mL | > 7.75 µg/mL | – | > 7.75 µg/mL | 25% | 0% | > 7.75 µg/mL | 100% | 0% | –
16 | O=C(CSc1nnc(NC(=O)C23CC4CC(CC(C4)C2)C3)s1)Nc1nccs1 | > 13.1 µg/mL | 6.3 µM | > 13.1 µg/mL | 4.23 µg/mL (≈ 9.71 µM) | – | > 13.1 µg/mL | 33.33% | 33.34% | > 13.1 µg/mL | 100% | 0% | –
